Reference: ChEMBL document CHEMBL1156371, “New polyoxygenated briarane diterpenoids, briaexcavatolides O-R, from the gorgonian Briareum excavatum” (2001)
≈ marks a conversion by molar mass, not a printed value. Calls of active or inactive are those of the source. The rule behind the calls is not given here.

Legend:
Format in all cases: functional
HT-29 = assay: Cytotoxicity against human HT-29 cells by MTT assay
Summary of the method: (§1)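 Colorimetric read-out using a modified MTT [3-(4,5-dimethylthiazol-2-yl)-2,5-diphenyltetrazolium bromide] method, following previously described procedures.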

A549 = assay: Cytotoxicity against human A549 cells by MTT assay; summary of the method: as §1
P388 = assay: Cytotoxicity against mouse P388 cells by MTT assay; summary of the method: as §1
[1] = read-out: ED50 (the source's name)

Row | Structure (SMILES) | Activity (HT-29) | Activity (A549) | Activity (P388) | EC50 (HT-29; [1]) [µg/mL] | EC50 (A549; [1]) [µg/mL] | EC50 (P388; [1]) [µg/mL]
1 | CCCCCCCC(=O)O[C@H]1C[C@H](OC(C)=O)[C@@]2(C)[C@H]([C@H]1C)[C@H](OC(C)=O)[C@]13O[C@]1(C)C(=O)O[C@H]3/C=C(/C)C[C@H](OC(=O)CCC)[C@@H]2OC(C)=O | inactive | inactive | inactive | – | – | –
2 | CCCC(=O)O[C@@H]1/C(C)=C\[C@@H]2OC(=O)[C@@]3(C)O[C@]23[C@@H](OC(C)=O)[C@H]2[C@@H](C)[C@@H](OC(C)=O)C[C@H](OC(C)=O)[C@]2(C)[C@@H](OC(C)=O)[C@H]1O | inactive | inactive | inactive | – | – | –
3 | CCCC(=O)O[C@@H]1/C(C)=C\[C@@H]2OC(=O)[C@@]3(C)O[C@]23[C@@H](OC(C)=O)[C@H]2[C@@H](C)[C@@H](O)C[C@H](OC(C)=O)[C@]2(C)[C@@H](OC(C)=O)[C@H]1O [BRIAEXCAVATOLIDE P] | – | – | – | 3.1 (≈ 5.08 µM) | 4.8 (≈ 7.86 µM) | 0.9 (≈ 1.47 µM)
4 | CCCC(=O)O[C@@H]1/C(C)=C\[C@@H]2OC(=O)[C@@]3(C)O[C@]23[C@@H](OC(C)=O)[C@H]2[C@@H](C)[C@@H](O)C[C@H](OC(C)=O)[C@]2(C)[C@@H](O)[C@H]1OC(C)=O | inactive | inactive | inactive | – | – | –
